Test results published in ChEMBL document CHEMBL2417520, “Synthesis and biological evaluation of amino analogs of Ludartin: potent and selective cytotoxic agents” (Bioorg Med Chem Lett, 2013).
pIC50: −log10 of the molar value.

Experiments:
[1] = test system: A549; test: Cytotoxicity against human A549 cells assessed as cell growth inhibition at 50 uM after 48 hrs by sulphorhodamine B assay; type: functional; conditions: A549, 48 h, read-out: GI
Summary of the method: (§1)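 Single-concentration screen of analogs at 50 µM for 48 h on overnight-adhered cells maintained in RPMI-1640/10% FBS at 37 °C, 5% CO2. Cells were fixed with ice-cold TCA (60 min) and stained 30 min with 0.4% SRB in 1% acetic acid. Bound dye was dissolved in 10 mM Tris and OD read at 570 nm, expressed as % growth inhibition.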

[2] = test system: HCT-116; test: Cytotoxicity against human HCT116 cells assessed as cell growth inhibition at 50 uM after 48 hrs by sulphorhodamine B assay; type: functional; conditions: HCT-116, 48 h, read-out: GI; summary of the method: as §1
[3] = test system: THP-1; test: Cytotoxicity against human THP1 cells assessed as cell growth inhibition at 50 uM after 48 hrs by sulphorhodamine B assay; type: functional; conditions: THP-1, 48 h, read-out: GI; summary of the method: as §1
[4] = test system: PC-3; test: Cytotoxicity against human PC3 cells assessed as cell growth inhibition at 50 uM after 48 hrs by sulphorhodamine B assay; type: functional; conditions: PC-3, 48 h, read-out: GI; summary of the method: as §1
[5] = test system: THP-1; test: Cytotoxicity against human THP1 cells assessed as cell growth inhibition after 48 hrs by sulphorhodamine B assay; type: functional, cell-based; conditions: THP-1, 48 h
Summary of the method: (§2)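 Cells grown in RPMI-1640 with 10% FBS and penicillin/streptomycin at 37 °C under 5% CO2, then allowed to adhere overnight. Only analogs giving >50% inhibition at 50 µM were retested at 10–100 µM for 48 h. Cells were fixed with cold TCA and stained with 0.4% SRB in 1% acetic acid. Dye was solubilised in 10 mM Tris and read at 570 nm to give IC50.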

[6] = test system: PC-3; test: Cytotoxicity against human PC3 cells assessed as cell growth inhibition after 48 hrs by sulphorhodamine B assay; type: functional, cell-based; conditions: PC-3, 48 h; summary of the method: as §2
[7] = test system: A549; test: Cytotoxicity against human A549 cells assessed as cell growth inhibition after 48 hrs by sulphorhodamine B assay; type: functional, cell-based; conditions: A549, 48 h; summary of the method: as §2
[8] = test system: HCT-116; test: Cytotoxicity against human HCT116 cells assessed as cell growth inhibition after 48 hrs by sulphorhodamine B assay; type: functional, cell-based; conditions: HCT-116, 48 h; summary of the method: as §2
[9] = test system: PC-3; test: Ratio of ludartin IC50 to compound IC50 for human PC3 cells; type: functional
[10] = test system: A549; test: Ratio of ludartin IC50 to compound IC50 for human A549 cells; type: functional

| SMILES | inhibition of growth at 50 µM [1] | inhibition of growth at 50 µM [2] | inhibition of growth at 50 µM [3] | inhibition of growth at 50 µM [4] | pIC50 [5] | pIC50 [6] | pIC50 [7] | pIC50 [8] | Ratio IC50 [9] | Ratio IC50 [10] |
| --- | --- | --- | --- | --- | --- | --- | --- | --- | --- | --- |
| CNC[C@@H]1C(=O)O[C@H]2[C@H]1CCC(C)=C1C[C@H]3O[C@@]3(C)[C@@H]12 | 10% | 16% | 25% | 12% |  |  |  |  |  |  |
| CCNC[C@@H]1C(=O)O[C@H]2[C@H]1CCC(C)=C1C[C@H]3O[C@@]3(C)[C@@H]12 | 20% | 36% | 68% | 43% | 4.54 |  |  |  |  |  |
| CCCNC[C@@H]1C(=O)O[C@H]2[C@H]1CCC(C)=C1C[C@H]3O[C@@]3(C)[C@@H]12 | 39% | 2% | 23% | 17% |  |  |  |  |  |  |
| CCCCNC[C@@H]1C(=O)O[C@H]2[C@H]1CCC(C)=C1C[C@H]3O[C@@]3(C)[C@@H]12 | 0% | 4% | 28% | 14% |  |  |  |  |  |  |
| CCN(CC)C[C@@H]1C(=O)O[C@H]2[C@H]1CCC(C)=C1C[C@H]3O[C@@]3(C)[C@@H]12 | 73% | 95% | 98% | 56% | 5.46 | 4.49 | 4.66 | 5.43 |  |  |
| C=CCNC[C@@H]1C(=O)O[C@H]2[C@H]1CCC(C)=C1C[C@H]3O[C@@]3(C)[C@@H]12 | 0% | 28% | 39% | 16% |  |  |  |  |  |  |
| C#CCNC[C@@H]1C(=O)O[C@H]2[C@H]1CCC(C)=C1C[C@H]3O[C@@]3(C)[C@@H]12 | 36% | 4% | 40% | 33% |  |  |  |  |  |  |
| CC1=C2C[C@H]3O[C@@]3(C)[C@@H]2[C@H]2OC(=O)[C@@H](CN3CCCC3)[C@@H]2CC1 | 0% | 15% | 67% | 11% | 4.59 |  |  |  |  |  |
| CC1=C2C[C@H]3O[C@@]3(C)[C@@H]2[C@H]2OC(=O)[C@@H](CN3CCCCC3)[C@@H]2CC1 | 87% | 90% | 93% | 85% | 5.41 | 4.64 | 4.77 | 5.40 |  |  |
| CC1=C2C[C@H]3O[C@@]3(C)[C@@H]2[C@H]2OC(=O)[C@@H](CN3CCOCC3)[C@@H]2CC1 | 42% | 58% | 97% | 59% | 5.55 |  |  |  |  |  |
| CC1=C2C[C@H]3O[C@@]3(C)[C@@H]2[C@H]2OC(=O)[C@@H](CNCc3ccc(F)cc3)[C@@H]2CC1 | 16% | 0% | 26% | 64% |  |  |  |  |  |  |
| CC1=C2C[C@H]3O[C@@]3(C)[C@@H]2[C@H]2OC(=O)[C@@H](Cn3ccnc3)[C@@H]2CC1 | 0% | 42% | 36% | 53% |  |  |  |  |  |  |
| CC1=C2C[C@H]3O[C@@]3(C)[C@@H]2[C@H]2OC(=O)[C@@H](Cn3cnc([N+](=O)[O-])c3)[C@@H]2CC1 | 0% | 30% | 32% | 15% |  |  |  |  |  |  |
| CC1=C2C[C@H]3O[C@@]3(C)[C@@H]2[C@H]2OC(=O)[C@@H](Cn3cncn3)[C@@H]2CC1 | 69% | 70% | 83% | 66% | 4.82 | 4.46 | 4.49 | 4.70 |  |  |
| CC1=C2C[C@H]3O[C@@]3(C)[C@@H]2[C@H]2OC(=O)[C@@H](Cn3nc4ccccc4n3)[C@@H]2CC1 | 25% | 13% | 15% | 40% |  |  |  |  |  |  |
| CC1=C2C[C@H]3O[C@@]3(C)[C@@H]2[C@H]2OC(=O)[C@@H](Cn3ncc4ccc([N+](=O)[O-])cc43)[C@@H]2CC1 | 84% | 86% | 63% | 99% | 4.54 | 5.66 | 4.46 | 4.77 | 3 |  |
| CC1=C2C[C@H]3O[C@@]3(C)[C@@H]2[C@H]2OC(=O)[C@@H](Cn3ncc4cc([N+](=O)[O-])ccc43)[C@@H]2CC1 | 99% | 57% | 72% | 52% | 4.51 | 4.47 | 5.59 | 4.40 |  | 3 |
| C=C1C(=O)O[C@H]2[C@H]1CCC(C)=C1C[C@H]3O[C@@]3(C)[C@@H]12 [LUDARTIN] | 97% | 97% | 98% | 97% | 5.51 | 5.12 | 5.13 | 5.16 |  |  |
